pIC50: −log10 of the molar value.
Legend:
Type in all cases: functional, organism-based
Homo sapiens [1] = organism: Homo sapiens; assay: Compound was tested for the inhibitory activity against human platelet aggregation by U46,619 (0.3 uM) + Aspirin (ASA, 1 mM).
Procedure, shortened: (§1)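 Human platelet-rich plasma, count adjusted to 3 × 10^8/mL. Turbidometric (Born) aggregometry. Inhibitor added 1 min before inducer, which was used at the minimum level giving maximal aggregation. IC50 taken from change in light-transmittance amplitude after 6 min for ADP (secondary aggregation only) and 4 min for AA and U46619. U46619 samples contained aspirin 1 mM. Mean ± SEM, three to nine donors.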

Homo sapiens [2] = organism: Homo sapiens; assay: Compound was tested for the inhibitory activity against serotonin secretion by arachidonic acid (AA (0.1-1 mM)).; conditions: in the assay text read “AA (0.2-1 mM)” for “AA (0.1-1 mM)”
Procedure, shortened: (§2)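 Human platelet-rich plasma (3 × 10^8/mL) prelabeled with [14C]serotonin. Inhibitor added 1 min before the inducer: ADP 1–5 μM, AA 0.2–1 mM, or U46619 0.3 μM with aspirin 1 mM. Dense-granule secretion measured as release of radioactivity. Mean IC50 ± SEM, three to nine donors.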

Homo sapiens [3] = organism: Homo sapiens; assay: Compound was tested for the inhibitory activity against human platelet aggregation by arachidonic acid (AA (0.1-1 mM)).; conditions: in the assay text read “AA (0.2-1 mM)” for “AA (0.1-1 mM)”; procedure, shortened: as §1
Homo sapiens [4] = organism: Homo sapiens; assay: Compound was tested for the inhibitory activity against human platelet aggregation by adenosine -Diphosphate (ADP (1-5 uM)); procedure, shortened: as §1
Homo sapiens [5] = organism: Homo sapiens; assay: Compound was tested for the inhibitory activity against serotonin secretion by U-46,619 (0.3 uM) + Aspirin (ASA, 1 mM).; procedure, shortened: as §2
Homo sapiens [6] = organism: Homo sapiens; assay: Compound was tested for the inhibitory activity against serotonin secretion by adenosine -Diphosphate (ADP (1-5 uM)).; procedure, shortened: as §2
Homo sapiens [7] = organism: Homo sapiens; assay: Compound was tested for the inhibitory activity against serotonin secretion by adenosine -Diphosphate (ADP (1-5 uM)); procedure, shortened: as §2

pIC50 (Homo sapiens [1])	pIC50 (Homo sapiens [2])	pIC50 (Homo sapiens [3])	pIC50 (Homo sapiens [4])	pIC50 (Homo sapiens [5])	pIC50 (Homo sapiens [6])	pIC50 (Homo sapiens [7])	Structure (SMILES)
< 2.40	< 2.46	< 2.51					CC(C)(Oc1ccc(Cl)cc1)C(=O)O [CLOFIBRIC ACID]
2.83	3.00	3.07	3.27	2.84	3.38		O=C(O)C1Cc2cc(Cl)ccc2O1 (stereo not given)
2.82	3.09	3.13	3.44	2.62		3.33	O=c1c(O)c(O)oc2ccc(Cl)cc12
